Experimental data published in ChEMBL document CHEMBL1126834, “Chemistry, binding affinities, and behavioral properties of a new class of "antineophobic" mitochondrial DBI receptor complex (mDRC) ligands” (J Med Chem, 1993).
pIC50, pKi: −log10 of the molar value.

Tests used:
Cannabinoid receptor 1 = Cannabinoid receptor 1 (Rattus norvegicus, UniProt P20272); assay: Inhibitory activity, measured by displacement [3H]CP-55940 from cannabinoid receptor (CB1) in rat brain; type: tissue-based
Translocator protein = Translocator protein (Rattus norvegicus, UniProt P16257); assay: Binding affinity against mitochondrial DBI complex (peripheral benzodiazepine receptor) using primary cultures of glial cells
Translocator protein, sequence (P16257 whole entry, looked up): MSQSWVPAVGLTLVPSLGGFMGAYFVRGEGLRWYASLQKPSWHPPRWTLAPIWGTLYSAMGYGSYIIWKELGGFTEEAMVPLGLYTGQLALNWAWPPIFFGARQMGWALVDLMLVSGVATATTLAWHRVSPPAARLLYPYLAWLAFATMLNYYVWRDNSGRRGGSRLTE
How it was run: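 Glia from cerebella of 8-day-old Sprague–Dawley rat pups, trypsin-dissociated and grown 14 days (~95% astroglia). Cells lysed in 50 mM Hepes pH 7.4, 4 μg protein per tube. Incubated with [3H]4'-chlorodiazepam and competitor for 90 min at 4 °C, then filtered. Nonspecific binding defined with 10 μM 4'-chlorodiazepam. Triplicate competition curves; IC50 by nonlinear regression, converted to Ki (Bylund–Yamamura).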

[1] = biological target: GABA-A receptor; anion channel; assay: Inhibitory activity at GABA A receptor, measured by the ability to displace [3H]flumazenil from GABA A receptor in rat brain; type: tissue-based
[2] = Inhibitory activity by measuring its ability to displace [3H]glycine from glycine receptor in rat brain; type: tissue-based
[3] = Inhibitory activity at GABA B receptor, measured by the ability to displace [3H]baclofen from GABA B receptor in rat brain; type: tissue-based
[4] = biological target: GABA-A receptor; anion channel; assay: Inhibitory activity at GABA A receptor, measured by the ability to displace [35S]TBPS from GABA A receptor in rat brain; type: tissue-based
[5] = biological target: Adrenergic receptor alpha; assay: Inhibitory activity by measuring its ability to displace [3H]WB-4101 from alpha-adrenergic receptor in rat brain; type: tissue-based
[6] = biological target: Adrenergic receptor alpha; assay: Inhibitory activity by measuring its ability to displace [3H]clonidine from alpha-adrenergic receptor in rat brain; type: tissue-based
[7] = biological target: GABA-A receptor; anion channel; assay: Inhibitory activity at GABA A receptor, measured by the ability to displace [3H]GABA from GABA A receptor in rat brain; type: tissue-based
Glutamate NMDA receptor = assay: Inhibitory activity by measuring its ability to displace [3H]-MK-801 from glutamate(NMDA) receptor in rat brain; type: tissue-based
[8] = biological target: T1, Gastrin/cholecystokinin type B receptor (Rattus norvegicus, UniProt P30553); assay: Inhibitory activity by measuring its ability to displace [3H]L-365260 from cholecystokinin receptor in rat brain; type: tissue-based
T1 sequence (P30553 whole entry): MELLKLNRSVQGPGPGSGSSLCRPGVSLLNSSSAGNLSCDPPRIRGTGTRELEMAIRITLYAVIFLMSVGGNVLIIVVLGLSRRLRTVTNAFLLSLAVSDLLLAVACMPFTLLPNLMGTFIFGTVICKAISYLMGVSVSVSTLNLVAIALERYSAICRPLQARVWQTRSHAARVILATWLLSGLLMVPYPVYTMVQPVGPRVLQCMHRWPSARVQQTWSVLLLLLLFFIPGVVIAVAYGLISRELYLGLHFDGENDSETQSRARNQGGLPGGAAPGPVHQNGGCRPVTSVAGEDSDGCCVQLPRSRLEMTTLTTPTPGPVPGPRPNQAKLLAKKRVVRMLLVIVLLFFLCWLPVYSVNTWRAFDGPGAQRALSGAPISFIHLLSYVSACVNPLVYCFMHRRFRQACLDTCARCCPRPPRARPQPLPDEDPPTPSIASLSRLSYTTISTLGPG

[9] = Inhibitory activity by measuring its ability to displace [3H]spiperone from dopamine or serotonin 5-HT-1 receptors in rat brain; type: tissue-based
Adrenergic receptor beta = Adrenergic receptor beta (Rattus norvegicus, UniProt P18090+P10608+P26255); assay: Inhibitory activity by measuring its ability to displace [125I]pindolol from beta-adrenergic receptor in rat brain; type: tissue-based
[10] = biological target: GABA-A receptor; anion channel; assay: Inhibitory activity at GABA A receptor, measured by the ability to displace [3H]zolpidem from GABA A receptor in rat brain; type: tissue-based
[11] = Tested for inhibitory activity by measuring its ability to displace [3H]AMPA from glutamate (non-NMDA) receptor in rat brain; type: tissue-based

Cannabinoid receptor 1, sequence (P20272 whole entry): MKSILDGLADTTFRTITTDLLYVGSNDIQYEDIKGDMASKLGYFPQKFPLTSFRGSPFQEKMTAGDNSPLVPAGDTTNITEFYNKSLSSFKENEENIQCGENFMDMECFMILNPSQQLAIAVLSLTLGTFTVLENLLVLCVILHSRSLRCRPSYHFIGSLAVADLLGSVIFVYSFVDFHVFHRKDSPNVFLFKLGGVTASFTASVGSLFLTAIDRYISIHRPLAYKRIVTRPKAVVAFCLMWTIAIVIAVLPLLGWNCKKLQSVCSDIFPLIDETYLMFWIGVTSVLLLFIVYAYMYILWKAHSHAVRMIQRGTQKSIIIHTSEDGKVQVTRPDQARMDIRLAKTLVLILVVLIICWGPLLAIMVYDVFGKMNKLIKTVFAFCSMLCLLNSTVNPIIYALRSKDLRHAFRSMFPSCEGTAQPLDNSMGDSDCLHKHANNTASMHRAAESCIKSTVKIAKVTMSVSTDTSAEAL

Row | pIC50 (Cannabinoid receptor 1) | pKi (Translocator protein) | pIC50 [1] | pIC50 [2] | pIC50 [3] | pIC50 [4] | IC50 [5] [nM] | IC50 [6] [nM] | pIC50 [7] | pIC50 (Glutamate NMDA receptor) | pIC50 [8] | pIC50 [9] | IC50 (Adrenergic receptor beta) [nM] | pIC50 [10] | pIC50 [11] | Compound
1 | < 6.00 | 6.17 | < 6.00 | < 6.00 | < 6.00 | < 6.00 | > 1000 | > 1000 | < 6.00 | < 6.00 | < 6.00 | < 6.00 | > 1000 | < 6.00 | < 6.00 | CCCN(CCC)C(=O)Cc1c(-c2cccc(Cl)c2)[nH]c2ccccc12
2 | < 6.00 | 6.87 | < 6.00 | < 6.00 | < 6.00 | < 6.00 | > 1000 | > 1000 | < 6.00 | < 6.00 | < 6.00 | < 6.00 | > 1000 | < 6.00 | < 6.00 | CCCCCCN(C)C(=O)Cc1c(-c2ccc(F)cc2)[nH]c2ccccc12
3 | < 6.00 | 7.18 | < 6.00 | < 6.00 | < 6.00 | < 6.00 | > 1000 | > 1000 | < 6.00 | < 6.00 | < 6.00 | < 6.00 | > 1000 | < 6.00 | < 6.00 | CCCN(CCC)C(=O)Cc1c(-c2ccc(C)cc2)[nH]c2ccc(C)cc12
4 | < 6.00 |  | < 6.00 | < 6.00 | < 6.00 | < 6.00 | > 1000 | > 1000 | < 6.00 | < 6.00 | < 6.00 | < 6.00 | > 1000 | < 6.00 | < 6.00 | O=C1Cc2c([nH]c3ccccc23)-c2ccccc2N1 [PAULLONE]
5 | < 6.00 | 7.00 | < 6.00 | < 6.00 | < 6.00 | < 6.00 | > 1000 | > 1000 | < 6.00 | < 6.00 | < 6.00 | < 6.00 | > 1000 | < 6.00 | < 6.00 | CCCN(CCC)C(=O)Cc1c(-c2ccccc2)[nH]c2ccccc12
6 | < 6.00 | 6.48 | < 6.00 | < 6.00 | < 6.00 | < 6.00 | > 1000 | > 1000 | < 6.00 | < 6.00 | < 6.00 | < 6.00 | > 1000 | < 6.00 | < 6.00 | CCCN(CCC)C(=O)Cc1c2n(c3ccccc13)CCCc1ccccc1-2
7 | < 6.00 | 6.81 | < 6.00 | < 6.00 | < 6.00 | < 6.00 | > 1000 | > 1000 | < 6.00 | < 6.00 | < 6.00 | < 6.00 | > 1000 | < 6.00 | < 6.00 | CCN(CC)C(=O)Cc1c(-c2ccccc2)[nH]c2ccccc12
8 | < 6.00 | 6.68 | < 6.00 | < 6.00 | < 6.00 | < 6.00 | > 1000 | > 1000 | < 6.00 | < 6.00 | < 6.00 | < 6.00 | > 1000 | < 6.00 | < 6.00 | CCCN(CCC)C(=O)Cc1c(-c2ccccc2)[nH]c2c(F)cccc12
9 | < 6.00 | 6.10 | < 6.00 | < 6.00 | < 6.00 | < 6.00 | > 1000 | > 1000 | < 6.00 | < 6.00 | < 6.00 | < 6.00 | > 1000 | < 6.00 | < 6.00 | CCCN(CCC)C(=O)C(C)c1c(-c2ccc(Cl)cc2)[nH]c2ccccc12 (centres undefined)
